# IEC-6 tox-1: cytotoxicity in IEC-6 intestinal epithelial cells, primary screen, cytotoxicity control for KLF5 inhibitor project, cell-based, luminescence | inhibition, % at 5 µM | IEC-6 cytotoxicity, luminescence viability | 290,000 tested, 0.78% active | AID 1825, 2009;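 note: 0% = plate median of test compound wells and 100% = cytotoxic reference compound wells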
# MT stabilize HCS: microtubule stabilizers in HeLa cells, primary screen, imaging, high-content imaging; HeLa tubulin immunostaining HCS, 24 h; share of cells brighter than vehicle mean+2SD; % tubulin-high responders, % at 10 µM; 200,000 tested, 0.83% active; AID 2205, 2009;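 active = plate Z-score above 3 for both tubulin-high and condensed-nucleus cell shares, with cell loss under 80%, at 10 µM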;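 note: anti alpha tubulin signal scored within the nucleus-defined area of each cell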
# BaF3 parental: parental Ba/F3 cell viability inhibition, counter-screen for JAK2V617F inhibitor project, murine pro-B, CellTiter-Glo luminescence | CellTiter-Glo ATP luminescence | inhibition, % at 5.6 µM | 220,000 tested, 1.1% active;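 active = inhibition above a per-campaign cutoff, the mean inhibition of all tested compounds plus 3 SD, cut at about 27% in these data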;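 note: 0% = DMSO wells and 100% = JAK Inhibitor I control wells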
# Ba/F3 V617F tox: reduced viability of JAK2V617F-dependent Ba/F3 cells, primary screen, JAK2V617F inhibitor project, cell-based, Ba/F3 EpoR-JAK2V617F, luminescence. ATP luminescence. inhibition, % at 5.6 µM. 220,000 tested, 1.1% active;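 active = inhibition above the campaign mean plus 3 SD over all tested compounds, cut at about 24% in these data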;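 note: cytokine-independent growth of Ba/F3 cells driven by EpoR plus mutant JAK2; 0% = DMSO-treated cells and 100% = JAK inhibitor I control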
# KLF5 inh: KLF5 expression inhibitors, primary screen, DLD-1 cells, luminescence. DLD-1 KLF5 promoter-luciferase reporter. inhibition, % at 5 µM. 290,000 tested, 0.23% active. AID 1700, 2009;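 active = inhibition above a per-plate limit of that plate's mean compound inhibition plus 3 SD, cut at about 60% in these data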;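 note: 0% = DMSO wells and 100% = LY294002 at 200 µM; higher means less KLF5 promoter-driven luciferase light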
# bCat nuc transl: modulators of beta-catenin nuclear translocation, primary screen, imaging, HeLa cells, immunofluorescence, high-content. 190,000 tested, 0.3% active. nuclear translocation activity, % at 5 µM;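 active = nuclear translocation activity above 50% at 5 µM, with a well cell count of 50 or more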;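 note: per-cell ratio of nuclear to cytoplasmic median beta-catenin stain intensity; plate controls were DMSO negative control for no effect and GSK-3 inhibitor IX positive control for full effect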
#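 Technique: fluorescence imaging of beta-catenin antibody stain plus DAPI / Material: human HeLa cell line / Incubation: compound treatment 24 h, 37°C, 5% CO2 / Read-out basis: % activation of per-cell nuclear versus cytoplasmic median beta-catenin signal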
# KLF5 confirm: KLF5 expression inhibitors, confirmation, DLD-1 cells, luminescence; shares compounds with KLF5 inh; DLD-1 KLF5 promoter firefly luciferase reporter; inhibition, % at 4 µM; 610 tested, 79% active;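 active = inhibition above a set limit taken from the earlier primary screen, cut at about 63% in these data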;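 note: 0% = DMSO wells and 100% = LY294002 at 200 µM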
# IEC-6 tox-2: cytotoxicity in rat IEC-6 cells, cytotoxicity control for KLF5 inhibitor project, cell-based, luminescence, triplicate. shares compounds with KLF5 inh. IEC-6 rat intestinal cells, viability luminescence. inhibition, % at 4 µM. 610 tested, 56% active; in the data active = inhibition above about 23%;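 note: cells exposed to compounds for 48 hours before viability read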
# IEC-6 tox confirm: cytotoxic compounds in IEC-6 epithelial cells, confirmation, cytotoxicity control, cell-based, luminescence; AID 1907, 2009; 1,900 tested, 63% active; IEC-6 rat intestinal epithelial viability; inhibition, % at 5 µM; shares compounds with IEC-6 tox-1;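 note: 0% = vehicle and 100% = reference cytotoxic drug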
# Starred values were filed as active, the others as inactive; · = not tested or not shown. In the library only some 2.1% were active in any assay of this set; here they are far more common. Cut-off read from the data, not from the text of the source, unless noted: active = inhibition above about 22%; inactive = the rest.
SMILES,IEC-6 tox-1,MT stabilize HCS,BaF3 parental,Ba/F3 V617F tox,KLF5 inh,bCat nuc transl,KLF5 confirm,IEC-6 tox-2,IEC-6 tox confirm
CCCC(=O)NCc1ccncc1,-1,6,10,3,-2,0,·,·,·
O=C(Cc1n[nH]c(=O)c2ccccc12)OCC(=O)c1ccc2c(c1)OCCO2,89*,21*,82*,83*,77*,18,65*,72*,60*
O=c1nccc(N/N=C/c2ccccc2O)[nH]1,96*,·,·,·,88*,·,-4,11,16
CCSC1=C(C#N)C2(CCCCC2)C(C#N)=C(N)N1,-2,4,6,1,-34,0,·,·,·
CCCc1ccc(C(=O)O/N=C(\N)c2ccccn2)cc1,8,·,·,·,102*,·,97*,4,·
COc1cc2c(cc1OC)C(c1cccs1)N(C(=O)c1cccnc1)CC2 (centres undefined),46*,17*,46*,46*,40,53*,·,·,34*
COc1cccc(OC)c1C(=O)Nc1ccccc1N1CCCCC1,26*,·,·,·,3,·,·,·,2
COc1cc(OC)c(NC(=O)Cn2cnc3sc(C)c(S(=O)(=O)N4CCOCC4)c3c2=O)cc1Cl,9,·,·,·,-25,·,·,·,·
CCOc1ccc(NC(=O)CNC(=O)c2ccc([N+](=O)[O-])cc2)cc1,1,4,8,1,-33,-2,·,·,·
Cc1cc(=O)oc2cc(OCC(=O)Nc3ccccc3C(N)=O)c(Cl)cc12,1,·,·,·,-6,·,·,·,·
COc1ccc(CCNc2ncnc3sc(C)cc23)cc1OC,27*,·,·,·,-38,·,·,·,27*
CN(C)CCCN(C(=O)/C=C/c1cccs1)c1nc2ccc(F)cc2s1,0,2,13,6,-10,4,·,·,·
Cn1c(=O)c2c(ncn2CCC(=O)N/N=C/c2cccnc2)n(C)c1=O,-4,·,-3,2,-19,-4,·,·,·
O=[N+]([O-])c1ccc(O)c(/C=N/Nc2ccc(Cl)nn2)c1,-9,3,9,0,67*,7,76*,38*,·
Cc1cccc(N2CCN(C(=O)c3cccc(N4CCCC4=O)c3)C(C)C2)c1 (centres undefined),63*,·,·,·,64*,·,69*,36*,40*
CC(=O)Nc1nnc(SCC(=O)N2C(C)CCCC2C)s1 (centres undefined),-4,·,·,·,3,·,·,·,·
COCCCN1C(=O)c2ccc(C(=O)N3CCN(c4ccccc4OC)CC3)cc2C1=O,6,·,·,·,-8,·,·,·,·
OC(CNCCc1ccc(Cl)cc1)COc1ccc2ccccc2c1 (centres undefined),8,7,0,3,2,0,·,·,·
O=C(N/N=C/c1cc(Cl)ccc1O)c1cccnc1,60*,·,·,·,79*,·,89*,16,29*
COc1ccc2[nH]c(C(=O)N/N=C/c3ccc(OC)c(O)c3)cc2c1,30*,·,·,·,65*,·,69*,2,10
CC(C)N1CCc2c(sc(NC(=O)c3ccc([N+](=O)[O-])o3)c2C(N)=O)C1,99*,·,·,·,72*,·,55,90*,86*
COc1cccc(NC(=O)Nc2cc(C(=O)NC(C)C)ccc2N2CC3CC(C2)c2cccc(=O)n2C3)c1 (centres undefined),2,·,·,·,-16,·,·,·,·
COc1cc2c(c(OC)c1OC)-c1ccc(OC)c(=O)cc1[C@@H](NC(C)=O)CC2,96*,·,·,·,79*,·,88*,81*,83*
CCN1/C(=C/c2ccc3ccccc3[n+]2CC)C=Cc2ccccc21,48*,4,92*,99*,66*,·,103*,58*,·
CCOC(=O)COc1cccc2c(=O)n(CC(=O)NCc3ccccc3)ccc12,23*,·,68*,73*,81*,56*,80*,30*,46*
SMILES,IEC-6 tox-1,MT stabilize HCS,BaF3 parental,Ba/F3 V617F tox,KLF5 inh,bCat nuc transl,KLF5 confirm,IEC-6 tox-2,IEC-6 tox confirm
Cc1occc1C(=O)N/N=C/c1ccc(OCc2ccccc2)cc1,-10,·,0,0,-107,1,·,·,·
NC(=S)N=Nc1c(O)[nH]c2ccccc12,0,4,4,1,-40,-4,·,·,·
Oc1[nH]c2ccc(Br)cc2c1N=NC(=S)N1CCOCC1,88*,·,94*,95*,75*,1,85*,56*,·
Cn1nc(-c2ccc(Cl)cc2)nc2c(=O)n(C)c(=O)nc1-2,98*,15*,85*,95*,91*,-1,113*,63*,78*
Cc1cccc(C)c1OCCNC(=O)C(=O)NCc1ccco1,77*,11,81*,77*,65*,59*,83*,61*,59*
COc1cc2c(c(OC)c1OC)-c1ccc(N(C)CC(OC)OC)c(=O)cc1[C@@H](NC(C)=O)CC2,92*,·,·,·,86*,·,86*,61*,66*
O=C(CN1C(=O)CCSc2ccc(S(=O)(=O)N3CCCC3)cc21)NCc1ccccc1Cl,-1,·,·,·,-31,·,·,·,·
CCOC(=O)C(Cc1ccc(O)cc1)NC(=O)CNC(=O)C(CC(C)C)NC(=O)OC(C)(C)C (centres undefined),9,3,1,3,-5,2,·,·,·
CCc1cc(CC)c(/C=N/NC(N)=O)c(CC)c1,-2,5,11,-1,-7,2,·,·,·
COc1ccc(C(=O)O/N=C(\N)c2ccccc2)cc1,2,·,·,·,-130,·,·,·,·
CCN(CC)CCNC(=O)c1ccc2c(c1NCCO)C(=O)c1ccccc1C2=O,100*,·,102*,96*,107*,1,89*,102*,102*
COC(=O)[C@@H]1C[C@@]2(O)[C@@H](O)[C@@H](O)[C@@H](O)C[C@H]2N1C/C=C/c1ccccc1,·,·,·,·,·,-1,·,·,·
O=C(NN=C1CCCC1)c1cccs1,-5,2,1,-5,-141,-1,·,·,·
COc1ccc2c(c1)C=C([C@@H]1C[C@H]3CN(c4ccccc4)C(=O)[C@]34CCCN14)CO2,87*,2,101*,99*,75*,2,-5,4,1
COc1cccc(Cn2c(NCc3cccnc3)nc3c2c(=O)n(C)c(=O)n3C)c1,88*,2,90*,91*,84*,0,97*,70*,81*

# Assay outcomes deposited in PubChem BioAssay by several laboratories.
